ChEMBL document CHEMBL5126577, “Discovery of honokiol thioethers containing 1,3,4-oxadiazole moieties as potential α-glucosidase and SARS-CoV-2 entry inhibitors” (Bioorg Med Chem, 2022)

Assays:
[1] = Cytotoxicity against human HEK-293T cells overexpressing ACE2 assessed as maximal non-toxic dose incubated for 4 hrs; format: toxicity, cell-based
[2] = Inhibition of alpha-glucosidase (unknown origin) using PNPG as substrate at 5 to 45 uM preincubated for 15 mins followed by substrate addition and measured after 10 mins by microplate reader analysis; settings: Homo sapiens; dose 5-45 µM, time 25.0 min
In short: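 Compounds in DMSO/PBS dilution series were incubated with α-glucosidase (1.0 U/mL in PBS) for 15 min at 37 °C. 1 mM PNPG was added and incubated 10 min, then OD was read at 405 nm. Inhibition % was corrected with PBS-only and enzyme-free blanks. IC50 was calculated, with experiments run in triplicate.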

[3] = target: Spike glycoprotein (Severe acute respiratory syndrome coronavirus 2, UniProt P0DTC2); experiment: Binding affinity to SARS-CoV-2 spike protein receptor-binding domain assessed as equilibrium dissociation constant by biolayer interferometry assay
In short: (§1)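 BLI on Ni-NTA biosensors loaded with His-tagged recombinant SARS-CoV-2 spike RBD or human ACE2. Compounds (10 mM DMSO stock) were diluted serially in PBS. Each cycle: PBS equilibration 10 min, baseline 120 s, association 120 s, dissociation in PBS 120 s, all at 30 °C. Curves were double-referenced to blank sensors and PBS, and KD came from a 1:1 binding fit.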

[4] = target: Angiotensin-converting enzyme 2 (Homo sapiens, UniProt Q9BYF1); experiment: Binding affinity to human ACE2 assessed as equilibrium dissociation constant by biolayer interferometry assay; in short: as §1
Sequence of Angiotensin-converting enzyme 2 (Q9BYF1 whole entry): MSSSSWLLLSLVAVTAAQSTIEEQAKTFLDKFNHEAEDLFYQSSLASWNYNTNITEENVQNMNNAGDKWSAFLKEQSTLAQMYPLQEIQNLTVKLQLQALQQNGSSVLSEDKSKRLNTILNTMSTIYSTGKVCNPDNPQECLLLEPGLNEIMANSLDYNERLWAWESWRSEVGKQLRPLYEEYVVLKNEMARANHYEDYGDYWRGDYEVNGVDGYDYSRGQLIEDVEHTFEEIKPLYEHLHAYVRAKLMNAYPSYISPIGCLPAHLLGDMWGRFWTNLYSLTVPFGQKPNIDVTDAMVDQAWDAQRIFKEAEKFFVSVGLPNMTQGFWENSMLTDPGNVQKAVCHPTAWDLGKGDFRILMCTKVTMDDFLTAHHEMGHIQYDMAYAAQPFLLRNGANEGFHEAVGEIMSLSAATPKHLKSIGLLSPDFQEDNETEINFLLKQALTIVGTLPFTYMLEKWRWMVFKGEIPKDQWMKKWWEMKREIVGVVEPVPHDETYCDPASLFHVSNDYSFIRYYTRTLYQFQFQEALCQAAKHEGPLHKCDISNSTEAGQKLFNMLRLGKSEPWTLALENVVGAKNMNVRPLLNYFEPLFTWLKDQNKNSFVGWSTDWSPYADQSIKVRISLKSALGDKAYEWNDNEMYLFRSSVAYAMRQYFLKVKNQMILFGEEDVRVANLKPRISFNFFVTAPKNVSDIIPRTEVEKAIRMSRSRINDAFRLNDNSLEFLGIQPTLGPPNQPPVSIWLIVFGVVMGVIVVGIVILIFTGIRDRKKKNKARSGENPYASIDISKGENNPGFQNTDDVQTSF

[5] = tested on: L02; experiment: Cytotoxicity against human L02 cells assessed as reduction on cell viability at 3.125 to 100 uM by MTT assay; format: toxicity, cell-based; settings: l02, 100 µM, dose 3.125-100 µM
[6] = Cytotoxicity against human L02 cells assessed as cell survival rate at 100 uM by MTT assay; format: toxicity, cell-based; settings: read-out: Survival

| Structure (SMILES) | MNTC at 4 h [1] | inhibition [2] | other results |
| --- | --- | --- | --- |
| C=CCc1cc(-c2cc(CC=C)c3oc(SCc4nnc(-c5ccccc5C)o4)nc3c2)c2oc(SCc3nnc(-c4ccccc4C)o3)nc2c1 | > 100 µM |  |  |
| C=CCc1cc(CSc2nnc(-c3cccc(OC)c3)o2)c(O)c(-c2ccc(O)c(CC=C)c2)c1 |  | 81.8% |  |
| C=CCc1cc(-c2cc(CC=C)c3oc(SCc4nnc(-c5ccc(Br)cc5)o4)nc3c2)c2oc(SCc3nnc(-c4ccc(Br)cc4)o3)nc2c1 | > 100 µM | 22.4% |  |
| C=CCc1cc(-c2cc(CC=C)c3oc(SCc4nnc(-c5ccccc5Br)o4)nc3c2)c2oc(SCc3nnc(-c4ccccc4Br)o3)nc2c1 | > 100 µM | 91.5% |  |
| C=CCc1cc(CSc2nnc(-c3ccccc3F)o2)c(O)c(-c2ccc(O)c(CC=C)c2)c1 | > 100 µM |  |  |
| C=CCc1cc(CSc2nnc(-c3ccc([N+](=O)[O-])cc3)o2)c(O)c(-c2ccc(O)c(CC=C)c2)c1 |  | 79.5% |  |
| C=CCc1cc(-c2cc(CC=C)c3oc(SCc4nnc(-c5ccccc5OC)o4)nc3c2)c2oc(SCc3nnc(-c4ccccc4OC)o3)nc2c1 | > 100 µM | 25.2% |  |
| C=CCc1cc(-c2cc(CC=C)c3oc(SCc4nnc(-c5ccc(C)cc5)o4)nc3c2)c2oc(SCc3nnc(-c4ccc(C)cc4)o3)nc2c1 | > 100 µM | 13.5% |  |
| C=CCc1cc(CSc2nnc(-c3cccc(F)c3)o2)c(O)c(-c2ccc(O)c(CC=C)c2)c1 |  | 53.5% |  |
| C=CCc1cc(-c2cc(CC=C)c3oc(SCc4nnc(-c5cccc(Br)c5)o4)nc3c2)c2oc(SCc3nnc(-c4cccc(Br)c4)o3)nc2c1 | > 100 µM | 12.4% |  |
| C=CCc1cc(-c2cc(CC=C)c3oc(SCc4nnc(-c5ccc(F)cc5)o4)nc3c2)c2oc(SCc3nnc(-c4ccc(F)cc4)o3)nc2c1 | > 100 µM | 8.4% |  |
| C=CCc1cc(CSc2nnc(-c3ccccc3)o2)c(O)c(-c2ccc(O)c(CC=C)c2)c1 | > 100 µM | 69.8% | Kd [3]: 6.94 µM; Kd [4]: 14 µM; Activity [5]: Non-Toxic; viability at 100 µM [6]: 80% |
| C=CCc1cc(-c2cc(CC=C)c3oc(SCc4nnc(-c5cccc(C)c5)o4)nc3c2)c2oc(SCc3nnc(-c4cccc(C)c4)o3)nc2c1 | > 100 µM | 95.2% | Activity [5]: Non-Toxic; viability at 100 µM [6]: 80% |
| C=CCc1cc(CSc2nnc(-c3cccc(C)c3)o2)c(O)c(-c2ccc(O)c(CC=C)c2)c1 |  | 78.2% |  |
| C=CCc1cc(CSc2nnc(-c3ccccc3C)o2)c(O)c(-c2ccc(O)c(CC=C)c2)c1 | > 100 µM | 64.5% |  |
| C=CCc1cc(-c2cc(CC=C)c3oc(SCc4nnc(-c5ccccc5Cl)o4)nc3c2)c2oc(SCc3nnc(-c4ccccc4Cl)o3)nc2c1 | > 100 µM | 19.4% |  |
| C=CCc1cc(CSc2nnc(-c3ccc(C)cc3)o2)c(O)c(-c2ccc(O)c(CC=C)c2)c1 |  | 6.7% |  |
| C=CCc1cc(-c2cc(CC=C)c3oc(SCc4nnc(-c5ccccc5F)o4)nc3c2)c2oc(SCc3nnc(-c4ccccc4F)o3)nc2c1 | > 100 µM | 33.9% |  |
| C=CCc1cc(-c2cc(CC=C)c3oc(SCc4nnc(-c5ccc(OC)cc5)o4)nc3c2)c2oc(SCc3nnc(-c4ccc(OC)cc4)o3)nc2c1 | > 100 µM | 9.9% |  |
| C=CCc1cc(CSc2nnc(-c3ccc(Cl)cc3)o2)c(O)c(-c2ccc(O)c(CC=C)c2)c1 |  | 7.1% |  |
| C=CCc1cc(-c2cc(CC=C)c3oc(SCc4nnc(-c5cccc(OC)c5)o4)nc3c2)c2oc(SCc3nnc(-c4cccc(OC)c4)o3)nc2c1 | > 100 µM | 95.5% |  |
| C=CCc1cc(CSc2nnc(-c3ccc(Br)cc3)o2)c(O)c(-c2ccc(O)c(CC=C)c2)c1 |  | 3.7% |  |
| C=CCc1cc(-c2cc(CC=C)c3oc(SCc4nnc(-c5cccc(Cl)c5)o4)nc3c2)c2oc(SCc3nnc(-c4cccc(Cl)c4)o3)nc2c1 | > 100 µM | 10.4% |  |
| C=CCc1cc(-c2cc(CC=C)c3oc(SCc4nnc(-c5ccc(Cl)cc5)o4)nc3c2)c2oc(SCc3nnc(-c4ccc(Cl)cc4)o3)nc2c1 | > 100 µM | 57.9% |  |
| C=CCc1cc(-c2cc(CC=C)c3oc(SCc4nnc(-c5ccccc5)o4)nc3c2)c2oc(SCc3nnc(-c4ccccc4)o3)nc2c1 | > 100 µM | 6.3% |  |
| C=CCc1ccc(O)c(-c2ccc(O)c(CC=C)c2)c1 [HONOKIOL] | 50 µM | 17.1% | Kd [3]: 25 µM |
| C=CCc1cc(-c2cc(CC=C)c3oc(SCc4nnc(-c5cccc(F)c5)o4)nc3c2)c2oc(SCc3nnc(-c4cccc(F)c4)o3)nc2c1 | > 100 µM | 14.6% |  |
| C=CCc1cc(CSc2nnc(-c3ccccc3Cl)o2)c(O)c(-c2ccc(O)c(CC=C)c2)c1 | > 100 µM | 64.5% |  |
| C=CCc1cc(CSc2nnc(-c3cccnc3)o2)c(O)c(-c2ccc(O)c(CC=C)c2)c1 | > 100 µM | 33.2% | Kd [3]: 7.29 µM; Kd [4]: 16 µM; Activity [5]: Non-Toxic; viability at 100 µM [6]: 80% |
